Screens (PubChem BioAssay)
TRPC4 block: inhibitors of mouse TRPC4 channel; Q9QUQ5; HEK293 TRPC4beta/mu-opioid, DAMGO-evoked Fluo4 calcium flux; stronger effect = lower value; B-score at 10 µM; 300,000 tested, 0.39% active; AID 2247;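 active = B-score over 3 SD under the library average, no early fluorescence shift, positive overall ratio signal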
Target sequence (Q9QUQ5 whole entry, looked up): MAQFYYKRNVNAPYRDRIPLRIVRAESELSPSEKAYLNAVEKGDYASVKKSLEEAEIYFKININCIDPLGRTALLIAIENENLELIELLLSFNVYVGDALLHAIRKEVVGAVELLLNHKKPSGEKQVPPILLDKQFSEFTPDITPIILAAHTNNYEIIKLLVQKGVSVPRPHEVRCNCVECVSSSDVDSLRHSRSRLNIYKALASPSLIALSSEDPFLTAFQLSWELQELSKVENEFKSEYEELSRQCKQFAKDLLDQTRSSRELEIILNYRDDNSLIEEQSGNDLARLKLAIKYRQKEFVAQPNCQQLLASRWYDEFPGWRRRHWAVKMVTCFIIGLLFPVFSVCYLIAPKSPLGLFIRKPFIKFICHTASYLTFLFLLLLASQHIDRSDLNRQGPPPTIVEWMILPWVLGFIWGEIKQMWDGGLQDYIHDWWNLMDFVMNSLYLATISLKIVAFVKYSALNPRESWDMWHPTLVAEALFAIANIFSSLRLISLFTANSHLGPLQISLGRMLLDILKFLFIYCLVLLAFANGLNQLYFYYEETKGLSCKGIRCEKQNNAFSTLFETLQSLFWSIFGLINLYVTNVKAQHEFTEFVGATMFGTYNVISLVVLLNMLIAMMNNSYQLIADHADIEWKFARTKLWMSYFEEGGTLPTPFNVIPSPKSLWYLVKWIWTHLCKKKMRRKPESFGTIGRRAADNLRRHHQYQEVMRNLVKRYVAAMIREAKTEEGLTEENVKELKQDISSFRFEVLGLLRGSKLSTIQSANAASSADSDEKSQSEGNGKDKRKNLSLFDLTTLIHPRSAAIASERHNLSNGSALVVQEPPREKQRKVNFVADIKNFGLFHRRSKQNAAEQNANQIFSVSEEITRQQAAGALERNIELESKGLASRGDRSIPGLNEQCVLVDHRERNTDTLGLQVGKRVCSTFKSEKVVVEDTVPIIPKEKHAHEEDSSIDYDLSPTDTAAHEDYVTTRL
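Material: HEK293 cells with stable TRPC4beta plus mu-opioid receptor expression; probe or stimulus: DAMGO in two steps, submaximal then maximal; technique: Fluo4 calcium fluorescence by kinetic imaging, 5 s 1 Hz baseline; measure: integrated fluorescence ratio relative to baseline, converted to per-well B score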
TRPC4 act: TRPC4 (mouse) channel activation; 310,000 tested, 0.49% active; Q9QUQ5; B-score at 10 µM; HEK293 TRPC4beta/mu-opioid, Fluo4 calcium fluorescence; stronger effect = higher value;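 active = B-score above 5 SD of library B-scores, and initial fluorescence ratio not above library mean plus 5 SD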;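 also: positive B-score marks a calcium rise read as TRPC4 activation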
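Assay system: HEK293 stable line with TRPC4beta plus mu-opioid receptor. Times: dye 45 min RT, read 110 s. Measured by: kinetic Fluo4 calcium fluorescence. Measure: B score of integrated ratio. Controls: assay buffer as low control, maximal DAMGO as high control.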
TRPC6 act: activators of mouse TRPC6 channel; Q61143; HEK293-TRPC6 membrane potential dye fluorescence; stronger effect = higher value; B-score at 10 µM; 310,000 tested, 0.13% active;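 active = B-score of the integrated fluorescence ratio above library mean plus 3 SD, and starting fluorescence ratio within library mean plus 5 SD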;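 also: higher score means more depolarization so channel activation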
TRPC6 inh: inhibitors of mouse TRPC6 channel; HEK293-TRPC6, membrane potential dye, ACh-evoked depolarization; stronger effect = lower value; AID 2553; B-score at 10 µM; 310,000 tested, 1.1% active; Q61143;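 active = B-score under library mean minus 3 SD, initial fluorescence not abnormally high, positive integrated signal ratio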;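 also: B-score derived from integrated fluorescence ratio over the kinetic read; more negative B-score means stronger inhibition of depolarization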
TRPC4 PAM: allosterically enhances the mouse TRPC4 cation channel | Q9QUQ5 | HEK293 TRPC4beta/mu-opioid, DAMGO EC20, Fluo-4 Ca2+ flux; stronger effect = higher value | B-score at 10 µM | 310,000 tested, 0.42% active | AID 2227;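 active = B-score of calcium response area above 5 SD of library B-scores, with initial fluorescence ratio within 5 SD of library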;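 also: B-score of integrated fluorescence ratio over time as area under calcium response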
Numbers without * were called inactive; i = inactive. In the library only some 2.3% were active in any assay of this set; here they are far more common.

SMILES	TRPC4 block	TRPC4 act	TRPC6 act	TRPC6 inh	TRPC4 PAM
O=C(Nc1cccc(Cl)c1)c1ccc(F)c(S(=O)(=O)NCc2ccc3c(c2)OCO3)c1	i	i	i	i	i
CCn1cc(CN2CCC(n3nccc3NC(=O)CCc3ccccc3)CC2)cn1	i	73*	i	i	i
COc1ccc(C(C)=O)cc1CC(=O)NCCCn1ccnc1	i	i	i	i	i
Fc1ccc(C2CCNCC2COc2ccc3c(c2)OCO3)cc1 (stereo not drawn)	i	102*	i	i	i
COc1cccc(/C=C/C(=O)NNC(=O)CCN2CCN(Cc3ccccc3)CC2)c1	i	48*	i	i	12*
C=CCOc1ccc(/C=C2\SC(=S)N(NS(=O)(=O)c3ccc(C)cc3)C2=O)cc1	i	i	i	i	12*
C/C(=N\NC(=O)c1cccc(Br)c1)c1cccnc1	i	i	i	i	i
CCCN1CCN(C(=S)NCc2ccc(Cl)cc2)CC1	i	i	i	i	22*
NC(=O)CSc1nnc(-c2cc3ccccc3o2)n1Cc1ccccc1	i	i	i	i	i
CCCn1nc(C(=O)NC2CCCc3ccccc32)c2ccccc2c1=O (stereo not drawn)	i	i	i	i	23*
Fc1ccc(-[n+]2nc(Nc3ccccc3)sc2-c2c(Cl)cccc2Cl)cc1	i	55*	i	i	i
OC(C#CCN1CCCCC1)c1ccccc1 (stereo not drawn)	i	i	i	i	i
COc1ccc(C(=O)C2CCCN(Cc3c(O)cccc3OC)C2)cc1OC (stereo not drawn)	i	i	i	i	i
COc1ccc(OCc2nnc(SCC(=O)Nc3ccccc3Cl)o2)cc1	i	i	i	i	i
O=C(Nc1ncc(Br)s1)C(Cc1ccccc1)n1cccc1 (stereo not drawn)	i	i	i	i	36*
O=C(NC1CCCC1)c1cc(=O)[nH]c2ccccc12	i	i	i	i	i
Cc1ccc(-c2nn(CC(=O)NN3CCOCC3)c(=O)c3ccccc23)cc1	i	i	i	i	i
O=C(CNS(=O)(=O)c1ccc(Br)cc1)NCc1cccnc1	i	i	i	i	i
CN1CCN(Cc2nc3c([nH]2)c(=O)[nH]c(=O)n3C)CC1	i	72*	i	i	i
CCc1ccccc1NC(=O)CNCC(=O)Nc1ccccc1CC	i	i	i	i	i
O=C(CN1CCN(Cc2ccc(Cl)cc2)CC1)N/N=C/C=C/c1ccccc1[N+](=O)[O-]	i	i	i	i	i
C=CCOc1ccc(Br)cc1CNC(C)(C)CO	-7*	i	i	i	i
Oc1cccc(/C=N/NC(=S)Nc2cccnc2)c1O	i	50*	i	i	i
CCOc1ccc(C(C(=O)NC2CCCC2)N(C(=O)CNC(=O)c2ccco2)c2cccnc2)cc1 (stereo not drawn)	i	i	i	i	i
Cc1ccc(S(=O)(=O)CCC(=O)N2CCN(c3ccc([N+](=O)[O-])cc3)CC2)cc1	i	i	i	i	i
SMILES	TRPC4 block	TRPC4 act	TRPC6 act	TRPC6 inh	TRPC4 PAM
O=[N+]([O-])c1ccc(C[n+]2cccc3ccccc32)cc1	i	i	i	i	i
COc1ccc2nc(C)cc(N3CC(C)OC(C)C3)c2c1 (stereo not drawn)	i	i	i	i	i
Cc1ccc(C)c2nc(Cl)c(C3NC(=O)c4ccccc4N3)cc12 (stereo not drawn)	i	i	i	i	15*
COc1ccc(Cl)cc1N(CC(=O)NCCSc1ccccn1)S(=O)(=O)c1ccccc1	i	i	i	i	i
O=C(Cc1nc2ccccc2[nH]1)c1ccc(Cl)cc1	i	i	i	i	i
Cc1cc(C)cc(NC(=O)c2nnn(Cc3cc(C)ccc3C)c2N)c1	i	i	i	i	17*
CC(C)(c1ccccc1)c1ccc(OCC(O)CNC2CCN(Cc3ccccc3)CC2)cc1 (stereo not drawn)	i	92*	i	i	i
CCCn1c(=O)c(C(=O)NCC2CCCO2)c(O)c2ccccc21 (stereo not drawn)	i	i	i	i	16*
Oc1c(Cl)cc(Cl)cc1Sc1cc(Cl)cc(Cl)c1O	i	86*	i	-8.38*	i
CCOc1ccc(C(=O)NCC(C)C)cc1	i	i	i	i	i
CCn1c2ccccc2c2cc(/C=N/NC(=O)c3cc(O)cc(O)c3)ccc21	-6*	i	i	i	i
Cn1c(=O)n(C)c2cc([N+](=O)[O-])c(N3CCN(S(C)(=O)=O)CC3)cc21	i	i	i	i	i
CCOc1ccc(N(CC(=O)Nc2cc(OC)cc(OC)c2)S(=O)(=O)c2c(C)[nH]c(=O)[nH]c2=O)cc1	i	i	i	i	i
CCCn1c(=O)c2ccccc2n2c(SCCOc3ccccc3)nnc12	-7*	i	i	i	i
O=C1CC2(CCN(S(=O)(=O)c3ccccc3)CC2)Oc2ccccc21	i	i	i	i	50*
CCCC1NC(C(=O)O)Cc2c1[nH]c1ccccc21 (stereo not drawn)	-6*	i	i	i	i
COC(=O)c1cc([N+](=O)[O-])ccc1N1CCN(Cc2ccccc2)CC1	i	i	i	i	11*
CCOC(=O)C1C(=O)C=C(c2ccc(C)cc2)CC1c1cccc([N+](=O)[O-])c1 (stereo not drawn)	i	i	i	i	24*
COc1ccc(-c2nc(CN3CCC(C(=O)NC4CCCC4)CC3)c(C)o2)cc1OC	i	101*	i	i	i
COc1ccc(N2CCN(c3cc(C)c4ccc(C)cc4n3)CC2)cc1	i	i	i	i	12*
CCCCN1/C(=C/c2ccc3ccccc3[n+]2CC)Sc2ccccc21	i	204*	i	i	i
O=C(/C=C/c1ccc(F)cc1)NC(=S)N1CCN(Cc2ccccc2)CC1	i	i	i	i	i
